# pPAFAH FP inh – inhibitors of human plasma PAF acetylhydrolase (pPAFAH); 1.5% of 330,000 active; inhibition, % at 3.39 µM; recombinant pPAFAH, FP-rhodamine probe fluorescence polarization;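 active means inhibition above the mean inhibition across the screen plus 3 SD, cut at about 25% in these data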;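 further: inhibitors block binding of the rhodamine activity-based probe so polarization drops; 0% = enzyme with DMSO and 100% = wells lacking pPAFAH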
# PAFAH1B3 FP inh – blocks human PAF acetylhydrolase 1B catalytic subunit 3 | Q15102 | recombinant PAFAH1B3, FP-rhodamine probe, fluorescence polarization | inhibition, % at 3.39 µM | 0.28% of 340,000 active | AID 492972;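 active means inhibition above the screen-wide average of all tested compounds plus 3 SD, cut at about 25% in these data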;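 further: 0% = enzyme with DMSO only and 100% = wells lacking PAFAH1B3 protein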
# Target sequence (Q15102 whole entry, looked up): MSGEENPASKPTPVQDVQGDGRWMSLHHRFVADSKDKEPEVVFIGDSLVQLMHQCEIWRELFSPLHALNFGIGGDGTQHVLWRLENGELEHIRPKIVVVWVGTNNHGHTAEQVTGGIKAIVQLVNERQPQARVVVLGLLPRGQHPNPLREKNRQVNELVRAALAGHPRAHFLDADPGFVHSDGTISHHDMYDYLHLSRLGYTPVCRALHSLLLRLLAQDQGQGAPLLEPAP
# PAFAH1B2 inh – blocks human PAF acetylhydrolase 1b catalytic subunit 2. recombinant PAFAH1B2, FP-rhodamine activity probe, fluorescence polarization. AID 492953. 1.2% of 340,000 active. inhibition, % at 3.39 µM;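 active means inhibition above the mean of all tested compounds plus 3 SD, cut at about 24% in these data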;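 further: 0% = enzyme with DMSO and 100% = wells lacking PAFAH1B2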
# Target sequence (P68402 whole entry, looked up): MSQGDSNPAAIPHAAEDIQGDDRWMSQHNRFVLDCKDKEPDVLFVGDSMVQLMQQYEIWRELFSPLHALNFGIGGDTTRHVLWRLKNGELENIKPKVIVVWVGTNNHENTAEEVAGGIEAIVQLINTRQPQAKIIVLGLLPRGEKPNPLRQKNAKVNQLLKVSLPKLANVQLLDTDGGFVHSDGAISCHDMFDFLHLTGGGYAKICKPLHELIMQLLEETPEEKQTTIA
# PAFAH2 FP inh – inhibitors of human PAFAH2; Q99487; recombinant PAFAH2, FP-rhodamine activity probe, fluorescence polarization; inhibition, % at 3.39 µM; 0.99% of 340,000 active;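 active means inhibition above the mean over all tested compounds plus 3 SD, cut at about 30% in these data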;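 further: inhibitors block probe labeling of enzyme so polarization drops; 0% = enzyme with DMSO and 100% = wells lacking PAFAH2 protein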
# ASAP1 GAP inh – inhibitors of human ASAP1 ArfGAP activity; inhibition, % at 16.5 µM; 0.19% of 360,000 active; ASAP1-stimulated ARF1 GTP hydrolysis, GDP FP detection; Q9ULH1; AID 624377; in the data active means inhibition above about 25%;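 further: 0% = vehicle with enzyme and substrate and 100% = no enzyme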
# ARFGAP1 inh – rat ARFGAP1 inhibition; Q62848; Arfgap1-stimulated ARF1 GTP hydrolysis, GDP FP detection; inhibition, % at 16.5 µM; 0.26% of 360,000 active; AID 651572;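 active means inhibition above a per-plate limit, mean inhibition of low control wells plus 3 SD, cut at about 25% in these data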;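 further: 0% = DMSO wells with enzyme and 100% = wells lacking Arfgap1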
#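 material = rat Arfgap1 catalytic domain, aa 1-136 | also added = human ARF1(Δ1-17)-GTP substrate | compound dosing = one concentration, 16.5 µM, DMSO 1.26% | times = GTP hydrolysis reaction 2 h at 25 °C | measured by = FP, GDP Alexa 633 tracer displaced from anti-GDP antibody, 620/688 nm | evaluation = percent inhibition of Arfgap1-stimulated GTP hydrolysis | replication = single well per compound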
# PAFAH2 confirm – confirmation of human PAFAH2 inhibitors. recombinant PAFAH2, FP-rhodamine activity probe, fluorescence polarization. inhibition, % at 3.39 µM. 65% of 2,300 active. shares compounds with PAFAH2 FP inh. AID 493030;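 active means mean inhibition over three repeats above a set limit taken from the earlier primary screen, cut at about 30% in these data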;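 further: inhibitor blocks binding of rhodamine activity probe so polarization falls; 0% = enzyme with DMSO and 100% = wells lacking PAFAH2 protein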
# * marks the source's active call; other numbers are inactive results; x = no result given. Only some compounds are listed: those with a hit (about 2.7% of all), similar ones and a draw of the others.
SMILES,pPAFAH FP inh,PAFAH1B3 FP inh,PAFAH1B2 inh,PAFAH2 FP inh,ASAP1 GAP inh,ARFGAP1 inh,PAFAH2 confirm
O=C(O)c1ccc2c(c1)C1C=CCC1C(c1cc3c(cc1Br)OCO3)N2 (stereo not drawn),8,3,-1,9,-8,7,x
CC(NC(=O)COC(=O)C1CCCCC1)c1ccccc1 (stereo not drawn),8,9,8,36*,6,0,22
COc1cccc(C2C(C#N)=C(N)N(N(C)C)C3=C2C(=O)CC(C)(C)C3)c1OC (stereo not drawn),-2,13,2,1,-4,-5,x
CC(=O)O[C@@H]1C=C[C@@H](C#Cc2ccc(C(C)(C)C)cc2)O[C@@H]1COC(=O)Nc1ccccc1,x,x,x,x,-1,9,x
FC(F)(F)c1ccccc1CN1CCCc2nc(-c3ccc(Br)cc3)ccc21,x,x,x,x,2,4,x
O=C(COC(=O)Cc1ccc(Cl)cc1)NCc1ccc2c(c1)OCO2,x,7,7,-4,-6,-5,x
Cc1ccc(OC(C)C(=O)Nc2ccc(S(=O)(=O)Nc3cc(C)on3)cc2)cc1 (stereo not drawn),-1,1,3,7,7,-8,x
Cc1nnc(SCC(=O)Nc2cc(S(=O)(=O)N3CCOCC3)ccc2C)s1,x,7,6,1,-4,4,x
NC(=O)c1ncn([C@@H]2O[C@H](C(=O)N[C@H](Cc3c[nH]c4ccccc34)C(=O)N3CCN(CC(=O)N4CCCC4)CC3)[C@@H](O)[C@H]2O)n1,x,x,x,x,-5,-2,x
COc1ccccc1/C=C/C(=O)OCC(=O)NCc1ccco1,4,8,5,62*,8,1,53*
COc1cccc(C(=O)O/N=C2\CCS(=O)(=O)c3sccc32)c1,13,2,8,70*,-8,-4,37*
CCOC(=O)c1c(C)oc2cc(Br)c(O)c(Br)c12,8,4,1,43*,-16,15,31*
COc1cccc(/C=C/C(=O)OCC(=O)NCCC2=CCCCC2)c1OC,14,-1,-1,66*,1,-5,55*
CCCS(=O)(=O)c1c(S(=O)(=O)CCC)c2ccc(C(N)=O)cn2c1C(=O)c1ccccc1,x,3,-4,34*,0,1,24
CC(C)CN1CCC(CN2C(=S)NC[C@@H]2Cc2ccccc2)CC1,x,x,x,x,4,7,x
O=C(COC(=O)c1ccccc1)NC1CCCC1,7,6,8,73*,5,-5,58*
Nc1cc(Cl)ccc1C(=O)OCC(=O)NC1CCCCC1,-3,9,-2,33*,-4,10,31*
CC(NC(=O)C(NC(=O)OCc1ccccc1)C(C)O)C(=O)OCc1ccccc1 (stereo not drawn),x,x,x,x,-13,-11,x
CN(C(=O)CC1C(=O)NCCN1Cc1ccc(F)cc1)C1CCOCC1 (stereo not drawn),3,7,3,-1,-2,-1,x
CCn1ncc(Br)c1C(=O)Nc1ccc(C(C)C)cc1,-3,-15,0,4,10,7,x
CCOc1ncccc1C(=O)OCC(=O)Nc1cc(S(=O)(=O)N(CC)CC)ccc1C,19,4,-1,65*,-3,0,49*
O=S(=O)(NCCCCNS(=O)(=O)c1ccc(F)cc1)c1ccc(F)cc1,9,9,1,5,-1,1,x
Cc1nn(C)c(C(=O)Nc2ccn(C34CC5CC(CC(C5)C3)C4)n2)c1[N+](=O)[O-],0,5,11,1,2,3,x
CC(C)=CC(=O)OCC(=O)Nc1ccc(F)cc1Cl,7,8,0,47*,-8,1,41*
O=C1N(c2ccc3c(c2)OCCO3)C(c2ccccc2)C1(F)F (stereo not drawn),2,2,0,101*,2,-5,-3
Cc1ccccc1NC(=S)N/N=C/c1ccc(O)cc1O,5,6,11,33*,8,-9,15
COc1ccc(C(=O)OCC(=O)NC2CCCCCC2)c(OC)c1,x,11,4,82*,-8,-7,78*

# Screening results: PubChem BioAssay, The Scripps Research Institute Molecular Screening Center
